# Most compounds without a hit are left out; they make up all but 3.5% or so of the library.
# RGS4 pot: RGS4 potentiators or activators, primary screen, cell-based, HEK293 M3R inducible RGS4, calcium flux | carbachol calcium flux Fluo4; hits give low values | B-score at 10 µM | 310,000 compounds, 0.92% hits | AID 463111, 2010;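 active means B-score of the integrated calcium signal more than 4 SD below the library mean, with starting fluorescence not abnormally high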;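 further: negative B-score means reduced calcium response which marks RGS4 activation or potentiation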
#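 Reagent: ECmax carbachol challenge; Test system: M3R-expressing HEK293 line, RGS4 induced by doxycycline; Schedule: overnight RGS4 induction, 30 min dye load 37 °C, 20 min compound RT; Detection: calcium dye Fluo4 fluorescence; Read-out: Agonist-evoked peak-minus-minimum fluorescence over baseline, integrated ratio, B score.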
# MrgX1 allo act: positive allosteric modulators of MrgX1, primary screen, HEK293 cells, Fluo-4 calcium flux. Mas-related G-protein coupled receptor member X1 (Homo sapiens), Q96LB2. FDSS; hits give high values. B-score at 10 µM. 310,000 compounds, 0.63% hits. AID 588675, 2011;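 active means plate-corrected calcium response at least 3 library SD above typical, normal starting fluorescence, not activating the receptor alone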;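 further: compound read alongside a low EC10 to EC30 dose of BAM8-22 agonist; peak minus trough fluorescence over baseline measured at the second addition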
# Target sequence (Q96LB2 whole entry, looked up): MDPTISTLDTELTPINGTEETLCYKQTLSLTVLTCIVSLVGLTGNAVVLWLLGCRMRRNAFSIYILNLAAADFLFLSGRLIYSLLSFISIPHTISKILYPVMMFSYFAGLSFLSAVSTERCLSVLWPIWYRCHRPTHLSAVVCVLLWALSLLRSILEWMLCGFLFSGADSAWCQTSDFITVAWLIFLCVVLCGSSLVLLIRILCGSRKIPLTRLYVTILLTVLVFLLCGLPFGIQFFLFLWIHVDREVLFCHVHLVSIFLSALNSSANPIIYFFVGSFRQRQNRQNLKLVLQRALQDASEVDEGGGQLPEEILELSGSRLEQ
# RGS4 block: RGS4 inhibitors, primary screen, cell-based, HEK293 M3R inducible RGS4, calcium flux. Regulator of G-protein signaling 4 (Homo sapiens), P49798. Fluo-4 calcium flux; hits give high values; triggered by carbachol at its EC20. B-score at 10 µM. 310,000 compounds, 0.45% hits;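 active means B-score, a plate-corrected calcium signal, over three deviations above library mean, with baseline fluorescence within five deviations of library mean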;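 further: RGS4 expression induced by doxycycline in cells with stable M3 receptor; B-score is computed from the integrated fluorescence ratio over baseline after carbachol; higher B-score means a larger calcium signal and so more RGS4 inhibition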
# Target sequence (P49798 whole entry, looked up): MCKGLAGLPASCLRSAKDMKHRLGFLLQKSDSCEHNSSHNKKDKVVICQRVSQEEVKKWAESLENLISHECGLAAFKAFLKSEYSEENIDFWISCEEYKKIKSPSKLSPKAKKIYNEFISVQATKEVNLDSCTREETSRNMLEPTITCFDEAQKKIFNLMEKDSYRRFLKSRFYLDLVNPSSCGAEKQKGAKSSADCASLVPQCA
# MrgX1 antag: antagonists of human MrgX1 receptor, primary screen, HEK293 cells, Fluo-4 calcium flux; BAM8-22 antagonism; hits give low values; 310,000 compounds, 1.3% hits; B-score at 10 µM; Mas-related G-protein coupled receptor member X1 (Homo sapiens), Q96LB2;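 active means calcium-response B-score plate-corrected more than 3 library SD below zero, starting fluorescence within 5 deviations, no agonist response on first addition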;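 further: peak minus trough fluorescence over baseline after final BAM8-22 challenge near maximal dose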
# MrgX1 agonist: agonists of human MrgX1 receptor, primary screen, HEK293 cells, Fluo-4 calcium flux | Mas-related G-protein coupled receptor member X1 (Homo sapiens), Q96LB2 | Fluo-4 calcium fluorescence, agonist mode; hits give high values | B-score at 10 µM | 310,000 compounds, 0.44% hits;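 active means calcium response B-score plate-corrected fluorescence ratio at least 3 library SD, with starting fluorescence B-score inside 5 SD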
#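 System: HEK293 cells stably expressing human MrgX1 receptor; Dosing: test compound in the initial addition of three; Schedule: overnight plating, then 30 min 37 °C plus 30 min room-temperature dye loading; Detection: kinetic calcium dye fluorescence, Fluo-4 NW; Controls: per-plate positive and negative controls for Z′ factor.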
# RGS4 activ val: reduced carbachol calcium response, RGS4-induced M3R cells, confirmation, RGS4 activator project, cell-based, HEK293 M3R/RGS4 inducible, calcium flux, duplicate | carbachol calcium flux Fluo4 | inhibition, % at 10 µM | shares compounds with RGS4 pot | 1,100 compounds, 89% hits;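 active means inhibition above 3 SD of the buffer control wells, cut at about 41% in these data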;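 further: signal is the integrated peak-minus-minimum Fluo4 fluorescence over baseline ratio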
# RGS4 act ctr: RGS4 activator counter-screen hit in non-induced cells. shares compounds with RGS4 pot. HEK293 M3R non-induced RGS4, Fluo4 calcium flux; after carbachol challenge at its EC90. inhibition, % at 10 µM. 1,100 compounds, 82% hits. AID 602283;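 active means inhibition exceeding 3 SD of buffer-only control wells, cut at about 26% in these data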;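 further: percent drop in integrated peak-minus-baseline over baseline Fluo4 ratio after carbachol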
# Active calls of the source: *; i = inactive; · = no result given.
SMILES,RGS4 pot,MrgX1 allo act,RGS4 block,MrgX1 antag,MrgX1 agonist,RGS4 activ val,RGS4 act ctr
O=C(CN(CCc1ccccc1)S(=O)(=O)c1ccc(Br)cc1)N/N=C/c1ccc2c(c1)OCO2,i,i,i,i,i,·,·
CCOC(=O)N1CCC(N2CCN(CCC(C)C)C(CCO)C2)CC1 (stereo not given),-10*,i,i,i,i,78*,30*
O=C(NNC(=S)NC(=O)c1ccc(Br)cc1)c1cccc([N+](=O)[O-])c1,i,i,i,i,i,·,·
CC12COC3(C(=O)Nc4ccccc4F)CC1CCC32C (stereo not given),i,i,i,i,i,·,·
CCC(C(=O)NCc1ccccc1OC)c1ccccc1 (stereo not given),i,i,i,i,i,·,·
c1ccc2nc3c(nc2c1)OCC1CCCCN31 (stereo not given),-7.6*,i,i,i,i,72*,84*
CCCC(=O)NC(=S)Nc1cccc(Cl)c1N1CCCCC1,-8.9*,i,i,i,i,94*,64*
Cc1ccc(Nc2ncccc2C(=O)NCc2cccs2)c(C)c1,i,i,i,i,i,·,·
CC(C)c1cc(-c2cc(C(=O)NCc3ccccc3)on2)nc(NCC2CC2)n1,-8.4*,i,i,i,i,92*,92*
CN(Cc1ccccc1O)CC1CCCN(CCc2ccc(Cl)cc2)C1 (stereo not given),-10*,i,i,i,i,94*,73*
S=c1[nH]nc(COc2ccccc2)n1/N=C/c1c(Cl)cccc1Cl,i,i,i,i,i,·,·
O=C(NC(C(=O)c1ccccc1)N1CCOCC1)c1ccccc1 (stereo not given),i,i,i,i,i,·,·
O=C(NC1CCOCC1)C1CCC(=O)N(CCc2cccc(F)c2)C1 (stereo not given),i,i,i,i,i,·,·
COc1ccc(CNC(=O)C(=O)NCC2OCCN2S(=O)(=O)c2ccc(OC)cc2)cc1 (stereo not given),i,i,i,i,i,·,·
CC(=O)c1sc(NC(=O)Cc2c(F)cccc2Cl)nc1C,i,i,i,i,i,·,·
COc1ccc(C(=O)c2sc3nc(C)cc(-c4cccs4)c3c2N)cc1OC,-8.7*,i,i,i,i,83*,71*
COc1ccccc1NC(=S)NCc1ccc2c(c1)cc(C)n2C,i,i,i,i,i,·,·
COc1ccc(-c2nn(-c3ccccc3)cc2C(=O)Nc2nccs2)cc1,-8.7*,i,i,i,i,68*,0
O=C(Nc1ccc2c(c1)CCCN2C(=O)c1ccccc1)c1ccccc1,-9*,i,i,i,i,62*,0
COc1ccc(OC)c(NC(=O)C2CC(/C=C/c3ccccc3)=NO2)c1 (stereo not given),i,i,i,i,i,·,·
CCOC(=O)C1CCCN(C(=O)c2ccc3nc(-c4cccc(OC)c4)oc3c2)C1 (stereo not given),-8.7*,i,i,i,i,54*,84*
CCN(Cc1ccccc1)C(=O)Cn1cnc2c1c(=O)n(C)c(=O)n2C,i,i,i,i,i,·,·
COc1cccc(C2SCC(=O)N2c2ccc(C)cc2)c1OC (stereo not given),-8.9*,i,i,i,i,92*,86*
C[C@H](NC(=O)N1CCC(Cc2ccccc2)CC1)C(=O)O,i,i,i,i,i,·,·
O=C(NCc1ccc2c(c1)OCO2)c1ccc(C2SCC(=O)N2Cc2ccco2)cc1 (stereo not given),-7.7*,i,i,i,i,71*,84*
SMILES,RGS4 pot,MrgX1 allo act,RGS4 block,MrgX1 antag,MrgX1 agonist,RGS4 activ val,RGS4 act ctr
CS(=O)(=O)N1CCN(C(=O)NC2CCCCC2)CC1,i,i,i,i,i,·,·
Cc1nn(C(C)C)c(C)c1CN1CCCC(C(=O)c2cccc(OC(C)C)c2)C1 (stereo not given),-8.4*,i,i,i,i,70*,84*
CC(C)(C)C1COc2ccccc2N1C(=O)c1cccc(Cl)c1 (stereo not given),i,i,i,i,i,·,·
CCN(CC)CCn1c(=N)n(CC(=O)c2ccc(Br)s2)c2ccccc21,-7.8*,i,i,i,i,58*,84*
CC1=N/C(=C/c2cc(Br)cc(Br)c2O)C(=O)O1,i,i,i,i,i,·,·
CCOC(=O)c1sc(NC(=O)CSc2n[nH]c(CC(C)C)n2)nc1C,i,i,i,i,i,·,·
CC1Cc2ccccc2N1C(=O)CCn1cccn1 (stereo not given),i,i,i,i,i,·,·
CC(C)(C)c1cc(-c2csc(Nc3ccccc3)[n+]2Cc2ccc(C(=O)O)cc2)cc(C(C)(C)C)c1O,-11*,i,i,-9.5*,i,94*,97*
COc1ccccc1C(=O)NCC(c1cccs1)N1CCc2ccccc21 (stereo not given),-7.8*,i,i,i,i,62*,36*
O=C(OCC(=O)N1CCCc2ccccc21)c1c(F)cccc1F,i,i,i,i,i,·,·
COc1ccc(-c2csc3ncnc(N4CCN(c5ccccc5Cl)CC4)c23)cc1,-8.6*,i,i,i,i,76*,84*
CC1CCCCN1CC(=O)Nc1ccc(Oc2ccccc2)cc1 (stereo not given),-9.1*,i,i,i,i,93*,87*
CCCCn1c(-c2csc(CC)c2)n[nH]c1=S,-8*,i,i,i,i,88*,55*
c1ccc(C(c2ccccc2)c2noc(CN3CCN(CC4CC4)CC3)n2)cc1,-8*,i,i,i,i,93*,78*
O=C(CC1C(=O)NCCN1Cc1ccccc1)NCCC1=CCCCC1 (stereo not given),i,i,i,i,i,·,·
Cc1ccc(C(=O)NC(=S)Nc2ccc(CN3CCCCC3)cc2)c(C)c1,-7.6*,i,i,i,i,82*,84*
